Results of several laboratories.
Each line is one published result; the experiments were not run side by side.
Cell line: NCI-H522
Read-out: cell growth or viability

With `O=C1Nc2ccccc2C1=NNc1nnc2n1N=C(c1ccccc1)CS2` the inhibition was 57% (SRB; 10 µM).
`Cc1cc(C)n(C(=S)[S][Au][PH](CCCCCC[PH]([Au][S]C(=S)n2nc(C)cc2C)(c2ccccc2)c2ccccc2)(c2ccccc2)c2ccccc2)n1` gave a GI50 of 1240 nM (SRB).
The inhibition of `COc1ccc(C(=O)/C=C/c2ccc3ccccc3c2)cc1S(N)(=O)=O` is reported as 163% (SRB; 10 µM).
`COc1ccc(-c2ccc(-c3ccc(C(=N)N)nc3)s2)cc1` gave a GI50 of 1900 nM (SRB).
For `CCc1n(Cc2ccc3ccccc3n2)cc[n+]1Cc1ccc2ccccc2c1`, the TGI was 986 nM (SRB).
For `COc1ccc(C(=O)/C=C/c2cccc3ccccc23)cc1S(N)(=O)=O`, the GI50 was 1600 nM (SRB; 48 h).
With `CCCc1n(Cc2ccc3ccccc3n2)cc[n+]1Cc1ccc2ccccc2c1` the TGI was 1130 nM (SRB).
`O=C1NC(=NCc2cccs2)S/C1=C\c1ccc2ncccc2c1` has an IC50 of over 10000 nM.
For `c1ccc2cc(Cn3cc[n+](Cc4ccc5ccccc5c4)c3)ccc2c1`, the TGI was 3110 nM (SRB).
For `COc1ccc(C(=O)/C=C/c2cccc(Br)c2)cc1S(N)(=O)=O`, the GI50 was 1600 nM (SRB; 48 h).
The GI50 of `COc1ccc(-c2ccc(-c3ccc(C(=N)N)nc3)s2)cc1Cl` is reported as 2100 nM (SRB).
`Cc1n(Cc2ccc3ccccc3n2)cc[n+]1Cc1ccc2ccccc2c1` has a TGI of 1460 nM (SRB).
For `COc1ccc(C(=O)/C=C/c2cccnc2)cc1S(N)(=O)=O`, the GI50 was 10500 nM (SRB; 48 h).
